The values that follow come from publication PMC3578163 (Chemical research in toxicology, 2013).

Read-outs that look alike come from different tables or passages of the source.

Assay [1] addresses T1, hpol κ^19–526 (Homo sapiens, UniProt Q9UBT6).
T1 sequence (Q9UBT6 19-526): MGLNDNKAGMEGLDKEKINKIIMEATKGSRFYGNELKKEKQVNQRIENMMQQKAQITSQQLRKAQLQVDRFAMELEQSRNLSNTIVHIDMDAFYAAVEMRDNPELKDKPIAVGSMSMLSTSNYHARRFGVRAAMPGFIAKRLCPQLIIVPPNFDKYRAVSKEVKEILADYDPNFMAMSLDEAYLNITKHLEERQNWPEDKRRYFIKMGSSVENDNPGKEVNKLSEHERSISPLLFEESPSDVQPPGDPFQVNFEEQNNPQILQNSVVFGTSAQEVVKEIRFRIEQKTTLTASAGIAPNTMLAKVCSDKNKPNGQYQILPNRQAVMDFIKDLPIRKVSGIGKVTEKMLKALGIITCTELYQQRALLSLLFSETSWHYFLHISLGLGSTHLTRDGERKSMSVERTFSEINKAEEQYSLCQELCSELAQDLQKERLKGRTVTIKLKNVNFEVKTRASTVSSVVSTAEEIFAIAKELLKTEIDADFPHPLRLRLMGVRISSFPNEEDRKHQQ
It counts as binding. The note with it: for Kd: read-out: Kd,DNA (polymerase binding to primer-template DNA). In a few lines: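 Recombinant human polymerase (His/GST-tagged, expressed in E. coli BL21(DE3), tags cleaved) titrated into 2 nM FAM-labelled 13/18-mer primer-template at 25 °C. Buffer: 50 mM HEPES pH 7.5, 10 mM KOAc, 10 mM MgCl₂, 0.1 mM ZnCl₂, 0.1 mM EDTA, 10% DMSO, 0.1 mg/mL BSA. MK886 at 0–250 μM, with DMSO as control. Polarization read at ex 485/em 525 nm. Kd fitted with total DNA held constant.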

The target of assay [2] is T2, hpol ι^26–446 (Homo sapiens, UniProt Q9UNA4).
T2 sequence (Q9UNA4 26-446): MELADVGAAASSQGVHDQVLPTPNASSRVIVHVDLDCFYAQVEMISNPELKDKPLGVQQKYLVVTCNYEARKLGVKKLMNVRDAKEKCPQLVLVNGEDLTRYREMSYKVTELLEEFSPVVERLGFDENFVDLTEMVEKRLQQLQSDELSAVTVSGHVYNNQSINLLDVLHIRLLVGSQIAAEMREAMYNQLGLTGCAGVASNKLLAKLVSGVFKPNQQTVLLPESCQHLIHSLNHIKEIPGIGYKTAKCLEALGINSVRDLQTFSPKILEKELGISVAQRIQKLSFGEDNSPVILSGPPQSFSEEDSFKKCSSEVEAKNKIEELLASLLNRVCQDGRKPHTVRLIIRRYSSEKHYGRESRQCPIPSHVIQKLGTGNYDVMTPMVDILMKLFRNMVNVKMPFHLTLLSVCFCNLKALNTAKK
The assay can be described thus: polymerase-catalyzed primer extension. It counts as biochemical. The conditions noted are these: read-out: IC50 for inhibition of DNA polymerase activity; all four dNTPs 0.25 mM, MgCl2 5 mM; 20 nM enzyme, 200 nM DNA, 37 °C.

Assay [3] has as its target T2, hpol ι^26–446. The assay is described as follows: steady-state single-nucleotide. It counts as biochemical. The conditions noted are these: for kcat: dCTP insertion. Summed up:
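Single dCTP insertion on a FAM-labelled primer-template: 5 nM enzyme, 100 nM DNA. Started with dCTP (10 concentrations, 1–1500 μM) plus 2 mM Mg²⁺. MK886 at 20 nM, 50 nM, 1 μM or 10 μM, or DMSO. Time points quenched with 95% formamide/20 mM EDTA; products resolved on 16% acrylamide/7 M urea gels. Velocities fitted to Michaelis–Menten; kcat and KM taken after enzyme correction.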

Assay [4] relates to COX1. The conditions noted are these: read-out: IC50 value for COX1 inhibition; in vitro activity assays; cited from earlier work.

What is called Kd is a measure of binding affinity in units of concentration. As a reminder, the IC50 is the concentration needed to halve the response being measured. By kcat is commonly meant the number of substrate molecules converted per active site and unit of time at saturation. With `CC(C)c1ccc2c(c1)c(SC(C)(C)C)c(CC(C)(C)C(=O)O)n2Cc1ccc(Cl)cc1` [MK886, 3-[1-(4-chlorobenzyl)-3-t-butyl-thio-5-isoproylindol-2-yl]-2,2-dimethylpropanoic acid], in assay [1] (hpol κ vs hpol ι^26–446), the “change in binding affinity for hpol κ relative to that observed for hpol ι^26–446” value is recorded as ~ 2 fold. Further, the dissociation constant (Kd) in assay [1] (25 μM MK886) was found to be 0.026 ± 0.0091 µM; in assay [1] (50 μM MK886) it was 0.0241 ± 0.0094 µM; in assay [1] (100 μM MK886), 0.0313 ± 0.0121 µM; in assay [1] (150 μM MK886), 0.0704 ± 0.0157 µM; in assay [1] (250 μM MK886), 0.0679 ± 0.0171 µM. Besides, the 50% inhibitory concentration (IC50) in assay [2] was 8.2 ± 0.6 µM; in assay [4], 8 µM. The kcat in assay [3] (0.02 μM MK886) is 0.0233 ± 0.0017 s⁻¹; in assay [3] (0.05 μM MK886), 0.02 ± 0.0017 s⁻¹; in assay [3] (1 μM MK886) it was 0.0267 ± 0.0017 s⁻¹; in assay [3] (10 μM MK886) it was 0.025 ± 0.0017 s⁻¹. Also, the “Fold decrease in kcat/KM,dNTP” value in assay [3] (0.02 μM MK886 vs no inhibitor) was determined as 1.5; in assay [3] (0.05 μM MK886 vs no inhibitor), 2.1; in assay [3] (1 μM MK886 vs no inhibitor) it was 2.1; in assay [3] (10 μM MK886 vs no inhibitor), 2.8. Also, the “mechanism of inhibition of DNA polymerase activity” value in assay [3] (single-nucleotide insertion, kcat and Km,dNTP both altered) was “mixed-model of inhibition”.
